Test results taken from ChEMBL document CHEMBL1155254, “Diketoacid-genre HIV-1 integrase inhibitors containing enantiomeric arylamide functionality” (Bioorg Med Chem, 2009).

What was measured:
[1] = molecular target: T1, Human immunodeficiency virus type 1 integrase (Human immunodeficiency virus 1, UniProt Q7ZJM1); assay: Inhibition of HIV1 integrase strand transfer activity expressed in Escherichia coli by PAGE
Method in brief: (§1)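 Recombinant IN expressed in E. coli and purified with 10% glycerol in all buffers. 10 μL reactions held 400 nM IN, 20 nM 5'-end [³²P]-labeled oligonucleotide substrate and inhibitor at various concentrations, with 10% DMSO controls. Buffer was 50 mM MOPS pH 7.2 with 7.5 mM MgCl₂ (final), 30 min at 37 °C. Stopped with EDTA/formamide loading dye.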

[2] = molecular target: T1, Human immunodeficiency virus type 1 integrase; assay: Inhibition of HIV1 integrase 3'-processing activity expressed in Escherichia coli by PAGE; method in brief: as §1

T1 sequence (Q7ZJM1 whole entry): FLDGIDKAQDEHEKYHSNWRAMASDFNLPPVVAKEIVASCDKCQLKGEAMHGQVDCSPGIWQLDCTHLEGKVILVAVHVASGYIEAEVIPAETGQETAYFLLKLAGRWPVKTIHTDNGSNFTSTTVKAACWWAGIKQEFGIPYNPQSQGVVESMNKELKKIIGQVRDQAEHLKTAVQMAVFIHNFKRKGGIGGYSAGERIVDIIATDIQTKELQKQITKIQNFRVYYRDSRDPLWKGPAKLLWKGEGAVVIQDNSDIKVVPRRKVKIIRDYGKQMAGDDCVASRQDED

**Q.** Which IC50 [1] does the source give for O=C1c2ccc(O)c(O)c2C(=O)N1Cc1ccccc1 here?
**A.** Its IC50 is 0.39 µM.

**Q.** What does the source list for C[C@H](C1CCCc2ccccc21)N1Cc2ccc(O)c(O)c2C1=O (stereo partly specified)?
**A.** IC50 [1]: 121 µM; IC50 [2]: > 333 µM

**Q.** Which IC50 [1] does the source give for O=C1c2ccc(O)c(O)c2C(=O)N1[C@H]1CCc2ccccc21 here?
**A.** The IC50 was 1.8 µM.

**Q.** What about the IC50 [2] of the same molecule?
**A.** The IC50 was 128 µM.

**Q.** How did the IC50 [1] turn out when C[C@@H](c1cccc2ccccc12)N1Cc2ccc(O)c(O)c2C1=O was run?
**A.** The IC50 was 4 µM.

**Q.** And the IC50 [2]?
**A.** The IC50 was greater than 111 µM.

**Q.** With O=C1c2ccc(O)c(O)c2C(=O)N1CCc1ccccc1 as the molecule, how does the IC50 [1] read?
**A.** The IC50 was 6.8 µM.

**Q.** And the IC50 [2]?
**A.** Its IC50 is 157 µM.

**Q.** What does the source list for C[C@H](C1CCc2ccccc21)N1Cc2ccc(O)c(O)c2C1=O (stereo partly specified)?
**A.** IC50 [1]: 99 µM; IC50 [2]: > 333 µM

**Q.** Which results are given for C[C@H](c1ccccc1)N1Cc2ccc(O)c(O)c2C1=O?
**A.** IC50 [1]: 100 µM; IC50 [2]: > 333 µM

**Q.** Which results are given for O=C1c2c(ccc(O)c2O)CN1Cc1ccc2ccccc2c1?
**A.** IC50 [1]: 0.8 µM; IC50 [2]: 24 µM

**Q.** C[C@@H](c1ccccc1)N1Cc2ccc(O)c(O)c2C1=O was tested. Which IC50 [1] did it give?
**A.** The IC50 was 45 µM.

**Q.** And the IC50 [2]?
**A.** Its IC50 is greater than 333 µM.

**Q.** For O=C1c2ccc(O)c(O)c2C(=O)N1C1Cc2ccccc2C1, which IC50 [1] is on record?
**A.** The IC50 was 4 µM.

**Q.** And the IC50 [2]?
**A.** Its IC50 is 37 µM.

**Q.** Which IC50 [1] does the source give for O=C1c2ccc(O)c(O)c2C(=O)N1[C@H]1CCCc2ccccc21 here?
**A.** Its IC50 is 10 µM.

**Q.** And the IC50 [2]?
**A.** The IC50 was 111 µM.

**Q.** With C[C@@H](c1ccc2ccccc2c1)N1Cc2ccc(O)c(O)c2C1=O as the molecule, how does the IC50 [1] read?
**A.** Its IC50 is 4.6 µM.

**Q.** And the IC50 [2]?
**A.** Its IC50 is greater than 111 µM.

**Q.** For O=C1c2ccc(O)c(O)c2C(=O)N1Cc1cccc2ccccc12, which IC50 [1] is on record?
**A.** Its IC50 is 0.72 µM.

**Q.** What about the IC50 [2] of the same molecule?
**A.** Its IC50 is 150 µM.

**Q.** O=C1c2ccc(O)c(O)c2C(=O)N1Cc1ccc2ccccc2c1 was tested. Which IC50 [1] did it give?
**A.** Its IC50 is 0.96 µM.

**Q.** And the IC50 [2]?
**A.** Its IC50 is 18 µM.

**Q.** For C[C@H](c1cccc2ccccc12)N1Cc2ccc(O)c(O)c2C1=O, which IC50 [1] is on record?
**A.** The IC50 was 48.3 µM.

**Q.** And the IC50 [2]?
**A.** Its IC50 is greater than 111 µM.

**Q.** O=C1c2ccc(O)c(O)c2C(=O)N1[C@@H]1CCCc2ccccc21 was tested. Which IC50 [1] did it give?
**A.** The IC50 was 81 µM.

**Q.** And the IC50 [2]?
**A.** Its IC50 is greater than 333 µM.

**Q.** Which IC50 [1] does the source give for C[C@H](c1ccc2ccccc2c1)N1Cc2ccc(O)c(O)c2C1=O here?
**A.** Its IC50 is 24 µM.

**Q.** And the IC50 [2]?
**A.** The IC50 was greater than 111 µM.

**Q.** For O=C1c2ccc(O)c(O)c2C(=O)N1[C@@H]1CCc2ccccc21, which IC50 [1] is on record?
**A.** The IC50 was 12 µM.

**Q.** What about the IC50 [2] of the same molecule?
**A.** The IC50 was 290 µM.

**Q.** What does the source list for C[C@@H](C1CCc2ccccc21)N1Cc2ccc(O)c(O)c2C1=O (stereo partly specified)?
**A.** IC50 [1]: 6 µM; IC50 [2]: > 333 µM

**Q.** How did the IC50 [1] turn out when C[C@@H](C1CCCc2ccccc21)N1Cc2ccc(O)c(O)c2C1=O (stereo partly specified) was run?
**A.** The IC50 was 9 µM.

**Q.** And the IC50 [2]?
**A.** The IC50 was greater than 333 µM.

**Q.** How did the IC50 [1] turn out when O=C1c2c(ccc(O)c2O)CN1C1Cc2ccccc2C1 was run?
**A.** Its IC50 is 23 µM.

**Q.** What about the IC50 [2] of the same molecule?
**A.** Its IC50 is greater than 333 µM.
